Reference: article PMC3999704 (Current Chemical Genomics and Translational Medicine, 2014)

Legend:
Format in all cases: cell-based, rat
[1] = tested on: thyroid hormone receptor (TR); details: 24 well format, 24h, normalized to total protein values
Outline: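 GH3.TRE-Luc cells were seeded at 150,000/well in DMEM:F12 with 15 mM HEPES, 10% FBS and Pen/Strep. After 24 h the medium was changed to PCM medium for another 24 h. Cells were then exposed 24 h to ligands in 0.2% DMSO. Luciferase was read from lysed cells and cell number estimated by BCA protein assay. Duplicates per dose, ≥3 experiments.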

[2] = tested on: thyroid hormone receptor (TR); experiment: qHTS GH3.TRE-Luc luciferase reporter gene assay, agonist mode; details: LOPAC library screen
Outline: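 Cells were held 20 h in serum-free assay medium (DMEM:F12 with insulin, ethanolamine, selenite, apotransferrin and BSA), then detached and dispensed in 5 µl/well. After 4–5 h at 37°C, compound or DMSO was pinned in (final DMSO 0.46 or 0.92%) for 24 h. One-Glo was added, 30 min at room temperature, then luminescence read. Data were normalized to 100 nM T3 (100%) and DMSO (0%).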

GH3.TRE-Luc cells = experiment: Cell viability assay, intracellular ATP content; details: over the range of concentrations used within the 24 h treatment, presence of 1 nM T3

Structure (SMILES)	induction of the reporter gene luciferase activity [1]	other results
O=S(=O)(c1ccccc1)N(CC(F)(F)F)c1ccc(C(O)(C(F)(F)F)C(F)(F)F)cc1 [T0901317]	neither the RAR-specific ligand TTNPB nor the LXR-specific ligand T0901317 activated the reporter gene	–
NCCCC(=O)O [GABA]	–	response in this assay [2]: did not show any response
O=c1[nH]cc(F)c(=O)[nH]1 [5-fluorouracil]	–	cytotoxicity (GH3.TRE-Luc cells): without apparent cytotoxicity
N[C@@H](Cc1cc(I)c(Oc2ccc(O)c(I)c2)c(I)c1)C(=O)O [T3, triiodothyronine]	showed the expected induction profiles	–
C/C(=C\c1ccc(C(=O)O)cc1)c1ccc2c(c1)C(C)(C)CCC2(C)C [TTNPB]	neither the RAR-specific ligand TTNPB nor the LXR-specific ligand T0901317 activated the reporter gene	–
